pKd: −log10 of the molar value.
Columns and labels:
[1] = tested on: primary adult rat cardiomyocytes; test: LDH release of primary cardiomyocytes; format: cell-based; details: 12 h
Method in brief: (§1)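 Cardiomyocytes came from male SD rats (about 280 g), isolated by Langendorff collagenase II/hyaluronidase perfusion and purified by three gravity sedimentations. They were cultured on laminin in M199 with 10% FBS, penicillin-streptomycin and glutamine. Cells were exposed with or without DOX and with or without test compound for 12 h. Cells and supernatant were measured with commercial ATP and LDH-activity kits. Mean ± SEM.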

[2] = tested on: primary adult rat cardiomyocytes; test: Total ROS by DCFH-DA staining, flow cytometry; format: cell-based
[3] = tested on: myocardium of DOX-treated mice; test: Myocardial iron content; format: in vivo, mouse; details: with or without glycnsisitin A, ferrozine, 550 nm
Method in brief: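 Heart tissue from DOX-induced heart-failure mice (± test compound) was homogenised in lysate. Homogenate was mixed 1:1 with permanganate-containing solution A and held 1 h at 60 °C, then cooled. Iron (ferrozine) detection reagent was added for 30 min at room temperature. Absorbance was read at 550 nm and iron content calculated from a standard curve.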

transferrin [4] = test: Immunoblot of transferrin in heart tissues; format: in vivo, mouse
TFRC [5] = test: Immunoblot of TFRC in heart tissues; format: in vivo, mouse; details: glycnsisitin A with or without DOX, DOX alone in HF tissue
DOX-induced HF mice [6] = test: Serum CK and LDH activity in DOX-induced HF mice; format: in vivo, mouse (ICR); details: glycnsisitin A i.p. daily Days 15–28
Method in brief: (§2)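 Male ICR mice (about 40 g, 10-week-old, SPF) received a single i.p. DOX dose of 15 mg/kg; heart failure was established by Day 14. On Days 15–28 they were dosed i.p. daily with test compound (50, 100 or 200 mg/kg), cedilanid 150 mg/kg, or PBS 10 mL/kg. Blood was taken 8 h after dosing on Day 29 and spun 4500 rpm, 15 min, 4 °C. Serum CK and LDH activities and BNP and NT-proBNP were measured by kits. Mean ± SEM.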

[7] = tested on: primary adult rat cardiomyocytes; test: Trypan blue staining of dead cells, primary cardiomyocytes + DOX; format: cell-based
DOX-induced HF mice [8] = test: Survival in acute DOX-induced HF mouse model; format: in vivo, mouse (ICR)
Method in brief: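 Male ICR mice (about 40 g, 10 weeks) had acute heart failure induced by a single i.p. 15 mg/kg DOX dose. From Day 15 to 28 they were dosed i.p. daily with test compound (50, 100 or 200 mg/kg), cedilanid 150 mg/kg or PBS 10 mL/kg. Deaths were recorded daily, and survival was analysed by Kaplan–Meier.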

TFRC [9] = test: Relative mRNA level of TFRC in cardiomyocytes; format: cell-based; details: cultured cardiomyocytes
[10] = tested on: transferrin–TFRC interaction; test: Cellular immunoprecipitation of transferrin with TFRC; format: cell-based; details: anti-His immunoprecipitation, blotted anti-transferrin and anti-TFRC
[11] = tested on: primary adult rat cardiomyocytes; test: Iron content of primary cardiomyocytes, TFRC neutralization; format: cell-based; details: glycnsisitin A + DOX; with or without NAb-anti-TFRC pretreatment
Method in brief: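 Langendorff-isolated adult rat cardiomyocytes in six-well plates were pretreated ± TFRC-neutralizing antibody, then given DOX and test compound. After two PBS washes, cells were lysed 2 h at room temperature on a shaker. Lysate was mixed 1:1 with permanganate-containing solution A and held 1 h at 60 °C, then cooled. Ferrozine iron reagent was added for 30 min at room temperature. A550 was read and iron calculated from a standard curve.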

DOX-induced HF mice [12] = test: Echocardiography in DOX-induced HF mice; format: in vivo, mouse (ICR); details: compared with cedilanid
Method in brief: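 Male ICR mice (~40 g, 10 weeks) got a single i.p. DOX 15 mg/kg, with HF established by Day 14. On Day 28, 8 h post-dose, mice were anesthetized with avertin on a 37 °C table. M-mode short-axis scans at papillary level (10 MHz, 10–20 cycles) gave LVAWd.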

TFRC [13] = test: Protein half-life of TFRC after CHX; format: cell-based; details: compared with control
transferrin [14] = target: T1, transferrin (Homo sapiens, UniProt P02787); test: Protein half-life of transferrin after CHX; format: cell-based; details: compared with control
[15] = tested on: primary adult rat cardiomyocytes; test: ATP levels of primary cardiomyocytes; format: cell-based; details: 12 h
Method in brief: as §1

[16] = tested on: primary adult rat cardiomyocytes; test: Alamar blue assay, DOX-injured primary cardiomyocytes; format: cell-based
Method in brief: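 Cardiomyocytes came from male Sprague-Dawley rats (~280 g) by Langendorff perfusion with collagenase II/hyaluronidase/BSA and stepwise CaCl2. Cells were purified by three gravity sedimentations and cultured on laminin in M199 with 10% FBS, penicillin-streptomycin and 1% glutamine. DOX-injured cells received test compound, and viability was read by alamar blue.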

transferrin [17] = target: T1, transferrin; test: SPR on transferrin-coated CM5 sensor chips; format: binding
Method in brief: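 Test compound was flowed over at a range of concentrations and response units recorded. KD was derived by the instrument's evaluation fitting.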

[18] = tested on: primary adult rat cardiomyocytes; test: LDH activity in supernatant of primary cardiomyocytes, TFRC neutralization; format: cell-based; details: DOX + glycnsisitin A; with or without TFRC block
Method in brief: (§3)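 Adult cardiomyocytes were isolated from male Sprague-Dawley rats (about 280 g) by Langendorff perfusion with collagenase II and hyaluronidase. They were purified by three gravity sedimentations and cultured on laminin in M199 with 10% FBS, pen-strep and glutamine. Cells were pretreated with TFRC-neutralizing antibody (level not stated), then given DOX ± test compound for 12 h. Cells and supernatant were assayed with commercial LDH-activity or ATP kits. Mean ± SEM.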

[19] = tested on: primary adult rat cardiomyocytes; test: Mitochondrial ROS by MitoSOX staining; format: cell-based; details: 10 μmol/L glycnsisitin A with 8.6 μmol/L DOX, 6 h, confocal
Method in brief: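 Primary adult rat cardiomyocytes in glass-bottomed confocal dishes received test compound and/or DOX for 6 h. They were then loaded with MitoSOX Red for 30 min at 37 °C, 5% CO2, in the dark, and washed three times with warm HBSS containing Ca/Mg. Fluorescence was imaged by laser confocal microscopy (ex 396/em 610 nm).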

H9C2 cardiomyocytes = test: Alamar blue cell viability, DOX-injured H9C2 cardiomyocytes; format: cell-based, rat; details: in vitro model of DOX-induced cardiomyocyte injury
Method in brief: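 H9C2 cells were grown in DMEM with 10% FBS and penicillin-streptomycin at 37 °C, 5% CO2, then seeded at 5000/well overnight. Cells were co-treated with DOX and test compound for 12 h, then incubated 4 h in medium with 10% alamar blue. Fluorescence was read at ex 530/em 590 nm. Viability = (treated − medium)/(control − medium) × 100; EC50 calculated.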

[20] = tested on: primary adult rat cardiomyocytes; test: ATP content of primary cardiomyocytes, TFRC neutralization; format: cell-based; details: DOX-injured cardiomyocytes + glycnsisitin A; with or without NAb-anti-TFRC
Method in brief: as §3

DOX-induced HF mice [21] = test: BNP and NT-proBNP levels in DOX-induced HF mice; format: in vivo, mouse (ICR); details: compared to DOX-induced HF mice
Method in brief: as §2

transferrin [22] = target: T1, transferrin; test: Relative mRNA level of transferrin in cardiomyocytes; format: cell-based; details: cultured cardiomyocytes
DOX-induced HF mice [23] = test: Heart histology; format: in vivo, mouse (ICR); details: compared with cedilanid
Method in brief: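 Heart failure was induced in male ICR mice by a single i.p. DOX dose (15 mg/kg). Test compound (50/100/200 mg/kg), cedilanid ([…]) or PBS was then given i.p. daily on Days 15–28. Hearts were collected on Day 29, fixed in 4% paraformaldehyde and sectioned. H&E staining was scored for myocardial histopathology; Masson trichrome was quantified as relative fibrosis area.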

cancer cells = details: clinical limitation; ref [29]; cited from earlier work
HF patients = details: supplementation; ref [8], [9]; cited from earlier work

T1 sequence (P02787 20-698, species assumed): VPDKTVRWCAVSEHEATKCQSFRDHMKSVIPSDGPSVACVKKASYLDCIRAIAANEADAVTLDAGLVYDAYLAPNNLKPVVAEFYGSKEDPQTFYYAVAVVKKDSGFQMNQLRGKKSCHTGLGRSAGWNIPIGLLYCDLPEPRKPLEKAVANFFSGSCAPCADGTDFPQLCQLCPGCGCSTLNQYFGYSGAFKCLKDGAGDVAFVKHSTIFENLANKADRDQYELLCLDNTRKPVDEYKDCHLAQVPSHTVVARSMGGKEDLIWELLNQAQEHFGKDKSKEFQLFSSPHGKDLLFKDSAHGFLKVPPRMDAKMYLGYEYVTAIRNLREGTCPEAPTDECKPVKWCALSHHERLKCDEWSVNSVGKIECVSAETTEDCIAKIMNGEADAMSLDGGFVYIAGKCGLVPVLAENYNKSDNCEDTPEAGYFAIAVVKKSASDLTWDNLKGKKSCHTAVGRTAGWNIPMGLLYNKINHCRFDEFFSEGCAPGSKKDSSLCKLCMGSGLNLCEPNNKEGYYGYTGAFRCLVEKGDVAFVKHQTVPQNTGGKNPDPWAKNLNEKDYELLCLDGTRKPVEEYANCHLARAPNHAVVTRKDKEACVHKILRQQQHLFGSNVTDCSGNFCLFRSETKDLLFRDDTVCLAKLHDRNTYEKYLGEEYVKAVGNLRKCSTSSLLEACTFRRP

COc1cccc2c1C(=O)c1c(O)c3c(c(O)c1C2=O)C[C@@](O)(C(=O)CO)C[C@@H]3O[C@H]1C[C@H](N)[C@H](O)[C@H](C)O1 [DOX, doxorubicin, reference compound]
LDH release, DOX alone [1]: elevation in the release of lactate dehydrogenase (LDH) | ROS levels, DOX alone [2]: dramatically increased | myocardial iron content [3]: significant loss of iron | decrease in transferrin expression in heart tissue (transferrin [4]; DOX-treated mice, immunoblot ratio to GAPDH): over 50% | TFRC level in mouse myocardium (TFRC [5]): decreased levels of both transferrin and TFRC | serum CK activity (DOX-induced HF mice [6]): markedly increased | serum LDH activity (DOX-induced HF mice [6]): markedly increased | increase in the number of trypan blue-positive cells ([7]; 8.6 μmol/L DOX for 24 h, compared with solvent control): approximately fourfold | mortality rate (DOX-induced HF mice [8]; single i.p. 15 mg/kg DOX): 50%

CC(C)[C@@H]1NC(=O)[C@@H]2Cc3ccc(cc3)O[C@H]3C[C@H](NC3=O)C(=O)N3CCC[C@H]3C(=O)N[C@@H](Cc3ccc(O)cc3)C(=O)N[C@@H](C(=O)N[C@@H](C(C)C)C(=O)N2)c2cc(ccc2O)C[C@@H](C(=O)O)NC1=O [Glycnsisitin A]
TFRC mRNA level / transcription (TFRC [9]): increased the TFRC transcription | content of immunoprecipitated transferrin [10]: much higher | LDH release, DOX + glycnsisitin A [1]: significantly suppressed | iron content, DOX-treated cardiomyocytes [11]: restored the decline in iron content | diastolic LV anterior wall diameter (LVAWd) (DOX-induced HF mice [12]): thicker diastolic LV anterior wall diameter | myocardial iron content [3]: effectively restored to normal | TFRC stability (in words) (TFRC [13]): decreased TFRC stability | half-life of transferrin protein (in words) (transferrin [14]): could increase the half-life of transferrin protein | total transferrin level in mouse myocardium (transferrin [4]; regardless of the presence of DOX): significantly increased the total transferrin levels | total ATP levels following DOX induction ([15]; presence vs absence of glycnsisitin A, with DOX): a substantial difference was observed | total ATP levels, normal conditions ([15]; primary cardiomyocytes without DOX): did not have an impact on ATP levels | cell survival (alamar blue) [16]: proved the primary cell protective function | pKd (transferrin [17]): 5.62 | LDH content in supernatant [18]: much lower | mitochondrial ROS generation [19]: significantly attenuated the excessive generation of mitochondrial ROS | TFRC level in mouse myocardium (TFRC [5]): consistent with the trend observed for TFRC | serum CK activity (DOX-induced HF mice [6]): completely reversed | serum LDH activity (DOX-induced HF mice [6]): completely reversed | cardioprotective activity, relative to glycnsisitins B and C (H9C2 cardiomyocytes): stronger cardioprotective activity than glycnsisitins B and C | ATP production [20]: noticeably augmented ATP production | BNP level (DOX-induced HF mice [21]): lower levels | NT-proBNP level (DOX-induced HF mice [21]): lower levels | cardiotoxicity / cell death (trypan blue) ([7]; DOX 8.6 μmol/L + glycnsisitin A): significantly attenuated the cardiotoxicity induced by DOX and reduced cell death | transferrin mRNA level (transferrin [22]): did not affect the mRNA content of transferrin | pathology score (DOX-induced HF mice [23]; H&E): lower pathology score | collagen deposition (DOX-induced HF mice [23]; Masson trichrome): lesser collagen deposition | overall survival rate (DOX-induced HF mice [8]; 200 mg/kg i.p. daily Days 15–28 after DOX 15 mg/kg i.p.): 90% | survival rate, dose dependence (DOX-induced HF mice [8]; 50, 100, 200 mg/kg i.p. daily Days 15–28 after DOX): increased in a dose-dependent manner

C[C@@H](CN1CC(=O)NC(=O)C1)N1CC(=O)NC(=O)C1 [dexrazoxane (DXZ), dexrazoxane]
chemotherapy resistance (cancer cells): potential to confer chemotherapy resistance to cancer cells

ferric derisomaltose [ferric derisomaltose (FDI)]
HF symptoms and rehospitalization (HF patients): could alleviate HF symptoms and reduce rehospitalization
